Results taken from ChEMBL document CHEMBL4138071, “Synthesis, antioxidant and antitumoral activities of 5'-arylchalcogeno-3-aminothymidine (ACAT) derivatives” (Medchemcomm, 2017).
Active and inactive are the calls of the source. The rule behind the calls is not given here.

Assays:
[1] = Thiol peroxidase-like activity assessed as induction of hydrogen peroxide decomposition at 50 to 250 uM using benzenethiol incubated for 20 mins; type: functional
Method in brief: (§1)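 This is a GPx-mimetic assay using benzenethiol (2.5 mM) instead of glutathione. The mix held ethanol, compound at final 0 - 450 μM or DMSO blank, and hydrogen peroxide (2.3 mM).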

[2] = Antioxidant activity assessed as inhibition of Fe2+-induced phosphatidylcholine oxidation incubated for 1 hr by TBARS assay; type: functional
[3] = Antioxidant activity assessed as DPPH radical scavenging activity at 0.5 mM measured at 77.3 +/- 10.3 mins; type: functional
Method in brief: (§2)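 Each compound mixed with 0.3 mM DPPH in ethanol. Most tests used 1 mM compound; the concentration curve covered final 0 - 1 mM. Absorbance at 518 nm was read every 30 min for 180 min. BHT served as positive control.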

Mus musculus [4] = assay: Toxicity in Swiss mouse assessed as effect on liver to body weight ratio level at 100 umol/kg, sc after 7 days; type: organism-based; settings: in vivo, 168 h
Method in brief: (§3)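 Adult male Swiss mice were randomized into two groups, n = 4 each. They received a subcutaneous injection of 100 μmol/kg compound or DMSO vehicle (1 mL/kg).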

[5] = Antioxidant activity assessed as DPPH radical scavenging activity at 1 mM incubated for 90 mins; type: functional; method in brief: as §2
Mus musculus [6] = assay: Toxicity in Swiss mouse assessed as effect on kidney to body weight ratio level at 100 umol/kg, sc after 7 days; type: organism-based; settings: in vivo, 168 h; method in brief: as §3
Mus musculus [7] = assay: Renal toxicity in Swiss mouse assessed as effect on creatinine level at 100 umol/kg, sc after 7 days; type: organism-based; settings: in vivo, 168 h; method in brief: as §3
Mus musculus [8] = assay: Renal toxicity in Swiss mouse assessed as effect on urea level at 100 umol/kg, sc after 7 days; type: organism-based; settings: in vivo, 168 h; method in brief: as §3
Mus musculus [9] = assay: Hepatic toxicity in Swiss mouse assessed as effect on AST level at 100 umol/kg, sc after 7 days; type: organism-based; settings: in vivo, 168 h; method in brief: as §3
Mus musculus [10] = assay: Toxicity in Swiss mouse assessed as effect on water intake level at 100 umol/kg, sc measured over 7 days; type: organism-based; settings: in vivo, 168 h; method in brief: as §3
5637 [11] = assay: Antiproliferative activity in human 5637 cells assessed as inhibition of cell growth at 6.25 to 12.5 uM incubated for 48 hrs by MTT assay; type: functional
Method in brief: (§4)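 Bladder carcinoma 5637 cells in log phase were grown in DMEM with 10% FBS at 37 °C, 5% CO2. They were seeded at 2 x 10^4 per well and treated 24 and 48 h, with DMSO up to 0.5% as vehicle. MTT was added for 3 h and A492 read. Inhibition = (1 − Abs treated/Abs control) x 100. Results are mean ± SEM.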

Mus musculus [12] = assay: Toxicity in Swiss mouse assessed as effect on spleen to body weight ratio level at 100 umol/kg, sc after 7 days; type: organism-based; settings: in vivo, 168 h; method in brief: as §3
Mus musculus [13] = assay: Toxicity in Swiss mouse assessed as effect on brain to body weight ratio level at 100 umol/kg, sc after 7 days; type: organism-based; settings: in vivo, 168 h; method in brief: as §3
Mus musculus [14] = assay: Toxicity in Swiss mouse assessed as effect on body weight level at 100 umol/kg, sc measured over 7 days; type: organism-based; settings: in vivo, 168 h; method in brief: as §3
[15] = Antioxidant activity assessed as inhibition of Fe2+-induced phosphatidylcholine oxidation at 200 uM […] by TBARS assay; type: functional
Mus musculus [16] = assay: Toxicity in Swiss mouse assessed as effect on food intake level at 100 umol/kg, sc measured over 7 days; type: organism-based; settings: in vivo, 168 h; method in brief: as §3
5637 [17] = assay: Antiproliferative activity in human 5637 cells assessed as inhibition of cell growth incubated for 24 hrs by MTT assay; type: functional, cell-based; settings: Homo sapiens, 5637, 24 h; method in brief: as §4
5637 [18] = assay: Cell cycle arrest in human 5637 cells assessed as increase in accumulation at S phase at 12.5 uM by propidium iodide staining based flow cytometry; type: functional
Method in brief: (§5)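 5637 cells were seeded at 1x10^5 and synchronized 24 h in serum-free medium. They were then treated 24 h at 12,5 µM. DNA content was measured by propidium iodide staining with a kit and flow cytometry.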

5637 [19] = assay: Cell cycle arrest in human 5637 cells assessed as increase in accumulation at subG1 phase at 12.5 uM by propidium iodide staining based flow cytometry; type: functional; method in brief: as §5
Mus musculus [20] = assay: Toxicity in Swiss mouse assessed as appearance of overt toxic signs at 100 umol/kg, sc measured over 7 days; type: organism-based; settings: in vivo, 168 h; method in brief: as §3
5637 [21] = assay: Cell cycle arrest in human 5637 cells assessed as reduction in accumulation at G1 phase at 12.5 uM by propidium iodide staining based flow cytometry; type: functional; method in brief: as §5
[22] = Antioxidant activity assessed as DPPH radical scavenging activity at 1 mM measured at 38.7 +/- 8.9 mins; type: functional; method in brief: as §2
Mus musculus [23] = assay: Hepatic toxicity in Swiss mouse assessed as effect on ALT level at 100 umol/kg, sc after 7 days; type: organism-based; settings: in vivo, 168 h; method in brief: as §3
[24] = Toxicity in Swiss mouse assessed as mortality level at 100 umol/kg, sc measured over 7 days; type: organism-based; settings: in vivo, read-out: Activity; method in brief: as §3
[25] = Antioxidant activity assessed as DPPH radical scavenging activity at 0.1 mM measured at >180 mins; type: functional; method in brief: as §2
[26] = Thiol peroxidase-like activity assessed as induction of hydrogen peroxide decomposition at 450 uM using benzenethiol incubated for 20 mins; type: functional; method in brief: as §1
[27] = Antioxidant activity assessed as DPPH radical scavenging activity at 0.25 mM measured at 104.7 +/- 10.0 mins; type: functional; method in brief: as §2
5637 [28] = assay: Antiproliferative activity in human 5637 cells assessed as inhibition of cell growth incubated for 48 hrs by MTT assay; type: functional, cell-based; settings: Homo sapiens, 5637, 48 h; method in brief: as §4
5637 [29] = assay: Antiproliferative activity in human 5637 cells assessed as inhibition of cell growth at 6.25 to 12.5 uM incubated for 24 hrs by MTT assay; type: functional; method in brief: as §4
[30] = Thiol peroxidase-like activity assessed as induction of hydrogen peroxide decomposition at 55 to 225 uM using benzenethiol in presence of thiophenol incubated for 20 mins; type: functional; method in brief: as §1
[31] = Toxicity in human leukocytes assessed as reduction in cell viability at 100 uM incubated for 3 hrs; type: cell-based
Method in brief: (§6)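 Human leukocytes were isolated (2 x 10^6/mL) and incubated 3 h in Hank's buffer with 10% human plasma. Controls were DMSO 0.5% vehicle and 1 mM t-butyl hydroperoxide as positive control.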

[32] = Antioxidant activity assessed as DPPH radical scavenging activity at 0.5 mM measured at 21.33 +/- 0.6 mins; type: functional
Method in brief: (§7)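 DPPH (0.3 mM) in ethanol was mixed with the test compound at final concentrations of 0–1 mM. Absorbance at 518 nm was read every 30 min for 180 min. BHT served as the positive control.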

[33] = Antioxidant activity assessed as DPPH radical scavenging activity at 0.25 mM measured at 22.5 +/- 0.87 mins; type: functional; method in brief: as §7
[34] = Toxicity in human leukocytes assessed as reduction in cell viability at 1 mM incubated for 3 hrs; type: cell-based; settings: 1000 µM; method in brief: as §6

Compound: O=c1c2ccccc2[se]n1-c1ccccc1
- Activity [1]: Active

Compound: Cc1c(C)c2c(c(C)c1O)CC[C@@](C)(CCC[C@H](C)CCC[C@H](C)CCCC(C)C)O2 [ALPHA-TOCOPHEROL]
- IC50 [2]: 35.3 µM

Compound: Cc1cn([C@H]2C[C@H](N)[C@@H](C[Te]c3ccccc3)O2)c(=O)[nH]c1=O
- inhibition [3]: 50%
- Activity (Mus musculus [4]): Non-Toxic
- inhibition [5]: Active
- Activity (Mus musculus [6]): Non-Toxic
- Activity (Mus musculus [7]): Non-Toxic
- Activity (Mus musculus [8]): Non-Toxic
- Activity (Mus musculus [9]): Non-Toxic
- Activity (Mus musculus [10]): Non-Toxic
- growth inhibition (GI) 5637 [11]: >50%
- Activity (Mus musculus [12]): Non-Toxic
- Activity (Mus musculus [13]): Non-Toxic
- Activity (Mus musculus [14]): Non-Toxic
- inhibition [15]: Active
- Activity (Mus musculus [16]): Non-Toxic
- IC50 5637 [17]: 6.61 µM
- Activity 5637 [18]: Active
- Activity 5637 [19]: inactive
- Activity (Mus musculus [20]): Non-Toxic
- Activity 5637 [21]: Active
- inhibition [22]: 50%
- Activity (Mus musculus [23]): Non-Toxic
- mortality at 168 h [24]: 25%
- inhibition [25]: 50%
- Activity [26]: Active
- inhibition [27]: 50%
- IC50 5637 [28]: 7.94 µM
- growth inhibition (GI) 5637 [29]: >50%
- Activity [30]: Active
- Activity [31]: Non-Toxic
- IC50 [2]: 4.67 µM

Compound: COc1ccc(SC[C@H]2O[C@@H](n3cc(C)c(=O)[nH]c3=O)C[C@@H]2N)cc1
- inhibition [5]: inactive
- inhibition [15]: inactive
- Activity [26]: Active
- IC50 5637 [28]: > 100 µM

Compound: Cc1ccccc1[Se]C[C@H]1O[C@@H](n2cc(C)c(=O)[nH]c2=O)C[C@@H]1N
- inhibition [5]: inactive
- inhibition [15]: inactive
- Activity [26]: Active
- IC50 5637 [28]: > 100 µM

Compound: c1ccc([Se][Se]c2ccccc2)cc1
- Activity [1]: Active
- IC50 [2]: 233 µM

Compound: COc1ccc([Se]C[C@H]2O[C@@H](n3cc(C)c(=O)[nH]c3=O)C[C@@H]2N)cc1
- inhibition [5]: inactive
- inhibition [15]: inactive
- Activity [26]: Active
- IC50 5637 [28]: > 100 µM

Compound: Cc1cn([C@H]2C[C@H](N)[C@@H](C[Se]c3ccc(Cl)cc3)O2)c(=O)[nH]c1=O
- inhibition [5]: inactive
- inhibition [15]: inactive
- IC50 5637 [28]: > 100 µM

Compound: Cc1cc(C(C)(C)C)c(O)c(C(C)(C)C)c1
- inhibition [32]: 50%
- inhibition [33]: 50%

Compound: Cc1ccc(SC[C@H]2O[C@@H](n3cc(C)c(=O)[nH]c3=O)C[C@@H]2N)cc1
- inhibition [5]: inactive
- inhibition [15]: inactive
- IC50 5637 [28]: > 100 µM

Compound: Cc1cn([C@H]2C[C@H](N)[C@@H](CSc3ccccc3)O2)c(=O)[nH]c1=O
- inhibition [5]: inactive
- inhibition [15]: inactive
- IC50 5637 [28]: > 100 µM

Compound: CC(C)(C)OO [TERT-BUTYL HYDROPEROXIDE]
- Activity [34]: 40%

Compound: Cc1cn([C@H]2C[C@H](N)[C@@H](CSc3ccc(Cl)cc3)O2)c(=O)[nH]c1=O
- inhibition [5]: inactive
- inhibition [15]: inactive
- IC50 5637 [28]: > 100 µM

Compound: Cc1cn([C@H]2C[C@H](N=[N+]=[N-])[C@@H](CO)O2)c(=O)[nH]c1=O [ZIDOVUDINE]
- IC50 5637 [17]: 129 µM

Compound: Cc1cn([C@H]2C[C@H](N)[C@@H](C[Se]c3ccccc3)O2)c(=O)[nH]c1=O
- inhibition [5]: inactive
- inhibition [15]: inactive
- Activity [26]: Active
- IC50 5637 [28]: > 100 µM

Compound: Cc1ccc([Se]C[C@H]2O[C@@H](n3cc(C)c(=O)[nH]c3=O)C[C@@H]2N)cc1
- inhibition [5]: inactive
- inhibition [15]: inactive
- Activity [26]: Active
- IC50 5637 [28]: > 100 µM
